# Results of several laboratories.
# Each line is one published result; the experiments were not run side by side.
# Target: Cytochrome P450 2C19 (CYP2C19, Homo sapiens, UniProt P33261)
# Effect on: enzyme activity
# Action: inhibitor
SMILES,technique,species,matrix,time,pH,IC50
COc1ccn2c(Nc3ccccc3F)c(-c3ccncn3)nc2c1,,,,,,0.93 µM
CCOC(=O)C1CCN(C(=O)c2ccc(N(CC)Cc3cnc4nc(N)nc(N)c4n3)cc2)CC1,luciferase,,,,,6.76 µM
CCC(C)(C)C(=O)O[C@H]1C[C@@H](C)C=C2C=C[C@H](C)[C@H](CC[C@@H](O)C[C@@H](O)CC(=O)O)[C@H]21,fluorescence,,,,,> 100 µM
CN(Cc1cnc2nc(N)nc(N)c2n1)c1ccc(C(=O)N2CCCCC2)cc1,luciferase,,,,,16.2 µM
CC(CN1c2ccccc2Sc2ccccc21)N(C)C (stereo not drawn),fluorescence,,,,,40.8 µM
CCc1cc(/C(C)=N/OCc2ccc(C3CCCCC3)c(C(F)(F)F)c2)ccc1CN1CC(C(=O)O)C1,,human,liver microsomes,20 min,,> 0.5 µM
COc1ccc2c(Cc3ccccc3F)c3[n+](cc2c1OC)CCc1cc2c(cc1-3)OCO2,,,,,,> 10 µM
COc1ccc2[nH]c([S+]([O-])Cc3ncc(C)c(OC)c3C)nc2c1 (stereo not drawn),,human,liver microsomes,90 min,pH 7.4,0.662 µM
C#CCN(Cc1cnc2nc(N)nc(N)c2n1)c1ccc(C(=O)N2CCC(C(=O)OC)CC2)cc1,luciferase,,,,,9.77 µM
CCCN(CCC)CCc1cccc2c1CC(=O)N2,fluorescence,,,,,> 1000 µM
COc1ccc2cc3[n+](cc2c1OC)CCc1cc2c(cc1-3)OCO2,,,,,,> 10 µM
Nc1nc(N)c2nc(CNc3ccc(C(=O)NCCc4ccccc4)cc3)cnc2n1,luciferase,,,,,15.1 µM
